# From PubChem BioAssay
# Lmaj promast – inhibitors of Leishmania major promastigote growth | Leishmania major promastigotes, resazurin fluorescence viability | inhibition, % at 10 µM | hit rate 9% among 200,000;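 also: promastigotes grown with compound for 44 hours at 28 °C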
# Redox H2O2 prof – compounds producing H2O2 with reducing agent – biochemical, NIH compound library profiling, artefact control for MLSCN library redox annotation, primary screen. DTT-dependent redox cycling H2O2, phenol red/HRP absorbance; 100% = 100 µM peroxide control, 0% = buffer. activation, % at 10 µM. hit rate 0.03% among 200,000. AID 878;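 active = activation of at least 50% relative to the plate's high and low controls in the primary single-dose screen; inactive = activation below 50%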;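 also: compound incubated with DTT at 0.8 mM final as the reducing agent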
# G6PDH CS – counter-screen for G6PDH assay hits: L. mesenteroides G6PDH inhibition | Purified L. mesenteroides G6PDH, diaphorase/resazurin coupled fluorescence, 45 min | inhibition, % at 5 µM | hit rate 0.12% among 200,000 | AID 1020
# PfGluPho inh – PfG6PD (Plasmodium falciparum) enzyme inhibition; PfGluPho enzyme, NADPH resazurin-diaphorase fluorescence; inhibition, % at 20 µM; hit rate 0.78% among 350,000; AID 504690;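 active = inhibition reaching at least a set limit at 20 µM in the primary screen, cut at about 59% in these data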
# Diaph act CS – activates diaphorase or chemically reduces, flagging diaphorase assay artifacts; Diaphorase/resazurin coupled assay, resorufin fluorescence, 16 min; stronger effect = higher value; 1 = vehicle wells, 0 = NADH-free wells; activation factor at 20 µM; hit rate 0.005% among 190,000;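 active = diaphorase activity raised at least twofold by the compound at 20 µM; inactive = activation factor below 2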
#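 System – purified diaphorase enzyme from Clostridium kluyveri · Input – enzyme 0.07 U/mL final · Also added – final NADH 0.114 mM, resazurin 0.1 mM · Measured by – fluorescence of resorufin, 544 nm excitation, 590 nm emission · Timing – 16 min enzyme reaction, ambient temperature · Measure – resorufin increase flagging diaphorase activators or reducers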
# Diaphorase inh – inhibits diaphorase or chemically oxidizes, flagging diaphorase assay artifacts; AID 1217; hit rate 0.69% among 190,000; inhibition, % at 20 µM; diaphorase resazurin-to-resorufin fluorescence, NADH, 16 min; bacterial (C. kluyveri) enzyme, not human;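 active = primary screen inhibition at 20 µM above a set limit, cut at about 50% in these data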
#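 Assay system: diaphorase enzyme from Clostridium kluyveri; Input: enzyme working solution with 0.14 U/mL diaphorase; Timing: 16 min at room temperature; Technique: resorufin fluorescence, excitation 544 nm, emission 590 nm; Benchmarks: positive control minus NADH, DMSO neutral control.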
# Hits are given with their value; - = inactive; . = no result given. The sample as a whole holds a higher share of hits than the screen did. Rule as the data show it, unless noted: active = inhibition above about 50%; inactive = the rest.
SMILES,Lmaj promast,Redox H2O2 prof,G6PDH CS,PfGluPho inh,Diaph act CS,Diaphorase inh
COc1cc(CN2CCC(C(=O)N3CCN(c4ccccc4F)CC3)CC2)cc(OC)c1O,-,-,54,-,-,-
O=C(N/N=C/c1ccccc1C(=O)O)c1cccc(S(=O)(=O)N2CCCCC2)c1,.,.,.,-,.,.
CN(C)S(=O)(=O)c1cccc(NC(=O)CSc2nnnn2-c2ccccc2)c1,.,.,.,-,.,.
COc1ccc(-c2ccc(C(c3c(C)[nH][nH]c3=O)c3c(C)[nH][nH]c3=O)o2)c([N+](=O)[O-])c1,61.0,-,-,-,-,-
Cc1cnc(CNC(=O)c2ccc3oc(Cc4ccc(Cl)cc4)nc3c2)cn1,.,.,.,-,.,.
CN(C)c1nc2ccc(OCCN3CCCCC3)cc2s1,59.6,-,-,-,-,-
Oc1cccc(C(Nc2nccs2)c2ccc3cccnc3c2O)c1 (centres undefined),100,-,-,-,-,-
COc1cccc(OC)c1OCC(C)CNCC1CCCO1 (centres undefined),85,-,-,-,-,-
CCOC(=O)c1csc(N)n1,-,-,-,-,-,-
CCN(Cc1ccccc1)C(c1ccncc1)c1nnnn1C(C)(C)C (centres undefined),-,-,-,-,-,-
FC(F)(Cl)c1nnc2ccc(Sc3ccccn3)nn12,-,-,-,-,-,-
Cc1ccc(NC(=O)c2ccccc2NS(=O)(=O)c2ccc(Cl)s2)cc1,53,-,-,-,-,-
Cc1c(C(=O)NCCCN2CCOCC2)sc2nc(-c3ccc(F)cc3)cn12,79,-,-,-,-,-
COc1cc(/C=N/O)ccc1OCc1ccc(Cl)cc1,-,-,-,.,-,-
O=C(c1c[nH]c(C(=O)C(Cl)(Cl)Cl)c1)c1ccc(F)cc1Cl,71,-,-,-,-,60
COCC(=O)Nc1ccc(Nc2ccccc2)cc1,-,-,-,-,-,-
CN1C(=O)NC(c2ccccc2)C2=C1CN(Cc1ccco1)C2=O (centres undefined),-,-,-,-,-,-
COc1ccc(C=O)cc1OS(=O)(=O)c1ccccc1[N+](=O)[O-],90.4,-,-,-,-,-
O=C(OCC(=O)N1CCCc2ccccc21)c1cc(Cl)ccc1O,.,.,.,-,.,.
COC(=O)c1nn(-c2ccccc2)c(Sc2ccc(Br)cc2)c1/C=N/O,-,-,-,-,-,-
O=C(c1nc2ncccn2n1)N1CCc2ccccc2C1,91,-,-,-,-,-
COC(=O)c1ccc(C(C(=O)NC2CCCCC2)N(Cc2ccc(F)cc2)C(=O)Cc2cccs2)cc1 (centres undefined),55.8,-,-,-,-,-
CCOCCCNC(=O)Cc1ccc(OC)c(OC)c1,-,-,-,-,-,-
CSC(=NC#N)N1CCN(c2ccc(Cl)cc2)CC1,-,-,-,-,-,-
CC(C)c1ccc(S(=O)(=O)c2cn(Cc3ccc(F)cc3)c3cc4c(cc3c2=O)OCO4)cc1,98,-,-,.,-,-
SMILES,Lmaj promast,Redox H2O2 prof,G6PDH CS,PfGluPho inh,Diaph act CS,Diaphorase inh
COc1ccc(/C=C2\SC(=O)N(CCNC(=O)C3CCN(S(=O)(=O)c4cccs4)CC3)C2=O)cc1,64,-,-,-,-,-
COc1ccc(C(C)(C)C)cc1NC(=O)Nc1ccc2c(c1)OCO2,100,-,-,-,-,-
CC1=C(SCc2ccccc2)C(=O)c2ccccc2C1=O,.,.,.,105,.,.
Cn1c(N)c(C(=O)COC(=O)c2ccc(Cl)c(S(=O)(=O)N3CCCCC3)c2)c(=O)n(C)c1=O,87.6,-,-,-,-,-
CCN1C(=O)C(=O)N(CC(=O)N2CCN(c3ccccc3)CC2)C1=O,.,.,.,-,.,.
Cc1cccc(NC(=S)NC2CC3CCCC(C2)N3Cc2ccccc2)c1C (centres undefined),87,-,-,-,-,-
c1ccc(OCCCCN2CCOCC2)cc1,78.7,-,-,-,-,-
O=C(/C=C/c1ccco1)Nc1cccc(NC(=O)/C=C/c2ccco2)n1,64,-,-,-,-,-
Cc1nn(Cc2ccc(F)cc2)c(C)c1NC(=O)c1cnn2c1NC(c1ccccc1)CC2C(F)(F)F (centres undefined),73.1,-,-,-,-,-
O=C(c1ccc(NS(=O)(=O)c2ccc(F)cc2)cc1)N1CCCCC1,.,.,.,-,.,.
O=C(CC(SCCO)c1ccc(F)cc1)c1ccco1 (centres undefined),83.7,-,-,-,-,-
CCOC(=O)c1cc2occc2n1CC(=O)Nc1ccc(OC)cc1OC,-,-,-,-,-,-
O=C(CSc1ncn[nH]1)Nc1ccccc1Sc1ccccc1,69.8,-,-,-,-,-
Clc1ccc(CN(Cc2ccccc2)C(c2cccs2)c2nnnn2C2CCCC2)cc1 (centres undefined),87,-,-,-,-,-
COc1ccc(OC)c(NC(=O)CSc2nc(N3CCOCC3)nc(N3CCOCC3)n2)c1,.,.,.,-,.,.
O=Cc1cc(Cl)ccc1OCCN1CCC(Cc2ccccc2)CC1,.,.,.,-,.,.
O=C(Nc1cccc(F)c1)NC1(C(=O)N2CCOCC2)CCCCC1,-,-,-,-,-,-
COc1cccc(CN2CCCN(S(=O)(=O)c3ccc(Br)cc3)CC2)c1,93,-,-,-,-,-
C=CCOc1c(Cl)cc(/C=N/O)cc1OC,-,-,-,-,-,-
C=CCSc1nc2ccccc2n1C(=O)/C=C/c1ccc(OC)c(OC)c1,71.2,-,-,-,-,-
CCNC(=S)NN(c1ccccc1)c1ccccc1,-,-,-,-,-,-
COc1ccc(CNC(=O)c2cc(S(=O)(=O)N3CCCCC3)ccc2Cl)cc1OC,.,.,.,-,.,.
O=C(CCC1CCCN(Cc2cccc3c2OCO3)C1)NCc1ccc(F)c(F)c1 (centres undefined),87,-,-,-,-,-
O=C(Nc1cccc(Cl)c1)N1CCCC1,99.7,-,-,-,-,-
O=C(NCC(=O)N1CCN(C(=O)c2ccccc2)CC1)c1ccc(Cl)cc1Cl,.,.,.,-,.,.
SMILES,Lmaj promast,Redox H2O2 prof,G6PDH CS,PfGluPho inh,Diaph act CS,Diaphorase inh
CCCC(CCC)C(=O)Oc1cc(C)[nH]c(=O)c1[N+](=O)[O-],-,-,-,-,-,-
Cc1ccc(O)c(C(=O)c2cc(C(=O)NCCc3ccccc3)c(=O)n(CCc3ccccc3)c2)c1,99.3,-,-,-,-,-
COc1ccccc1NS(=O)(=O)c1cc(NC(=O)c2cc[n+]([O-])cc2)ccc1N1CCCC1,-,-,-,-,-,-
CC(=O)c1c(C)oc2c1C(=O)c1ccccc1C2=O,-,-,-,-,-,-
O=C(C[n+]1ccccc1)N/N=C/c1ccc(C(=O)O)cc1,.,.,.,-,.,.
Cc1ccc(OCCCCN2CCc3ccccc3C2)cc1,.,.,.,-,.,.
O=C(CNCCc1ccccc1)N1CCc2ccccc2C1,-,-,-,-,-,-
